From ChEMBL document CHEMBL1165950, “Design and synthesis of new potent anticancer pyrazoles with high FLT3 kinase inhibitory selectivity” (Bioorg Med Chem, 2010)

Experiments:
Format in all cases: functional
HCT-116 = assay: Cytotoxicity against human HCT116 cells assessed as cell growth at 10 uM; conditions: read-out: Activity
How it was run: (§1)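 Single-dose NCI-60 screen at 10 µM. Cells were grown in RPMI 1640 with 5% FBS and 2 mM L-glutamine, then treated for 48 h at 37 °C. Protein was measured by SRB staining with absorbance at 515 nm. Percentage growth was recorded, and inhibition percentage was calculated as 100 minus growth percentage.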

K562 [1] = assay: Cytotoxicity against human K562 cells assessed as cell growth at 10 uM after 48 hrs by sulforhodamine B assay; conditions: K562, 48 h, read-out: Activity
ACHN = assay: Cytotoxicity against human ACHN cells assessed as cell growth at 10 uM; conditions: read-out: Activity; how it was run: as §1
COLO 205 = assay: Cytotoxicity against human COLO205 cells assessed as cell growth at 100 nM after 48 hrs by sulforhodamine B assay; conditions: COLO 205, 48 h, read-out: Activity
HL-60(TB) [2] = assay: Cytotoxicity against human HL-60(TB) cells assessed as cell growth at 100 nM after 48 hrs by sulforhodamine B assay; conditions: HL-60, 48 h, read-out: Activity
How it was run: (§2)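 NCI 60-cell panel. Cells are grown in RPMI 1640 with 5% FBS and 2 mM L-glutamine, seeded at 5000–40,000 cells/well according to doubling time, and preincubated 24 h. Time-zero plates are TCA-fixed. Compound from DMSO stock is given at five 10-fold or 1/2-log concentrations for 48 h at 37 °C, 5% CO2. Suspension cells are fixed with 80% TCA (final 16%) and SRB-stained, with absorbance at 515 nm. Percent growth is derived from Tz, control and test readings.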

U-251 = assay: Cytotoxicity against human U251 cells assessed as cell growth at 100 nM after 48 hrs by sulforhodamine B assay; conditions: U-251, 48 h, read-out: Activity
[3] = Cytotoxicity against human RPMI8266 cells assessed as cell growth at 100 nM after 48 hrs by sulforhodamine B assay; conditions: read-out: Activity
HL-60(TB) [4] = assay: Cytotoxicity against human HL-60(TB) cells assessed as cell growth at 0.01 uM after 48 hrs by sulforhodamine B assay; conditions: HL-60, 48 h, read-out: Activity; how it was run: as §2
786-0 [5] = assay: Growth inhibition of human 786-0 cells after 48 hrs by sulforhodamine B assay; conditions: 786-0, 48 h; for CC50: read-out: LC50 (the source's name)
How it was run: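 NCI five-dose SRB assay in RPMI 1640 with 5% FBS and 2 mM L-glutamine. Cells were preincubated 24 h, then exposed 48 h at 37 °C to five concentrations (10-fold or half-log serial dilutions from DMSO stocks). TCA fixation, SRB staining, and absorbance at 515 nm followed. IC50 was taken where [(Ti−Tz)/(C−Tz)]×100 = 50, with Tz as time-zero cell density.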

MDA-MB-231 = assay: Cytotoxicity against human MDA-MB-231 cells assessed as cell growth at 0.001 uM after 48 hrs by sulforhodamine B assay; conditions: MDA-MB-231, 48 h, read-out: Activity
HOP-62 = assay: Growth inhibition of human HOP62 cells after 48 hrs by sulforhodamine B assay; conditions: HOP-62, 48 h
How it was run: (§3)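 NCI 60-cell screen, five-dose mode. Cells grown in RPMI 1640 with 5% FBS and 2 mM L-glutamine and plated at 5000-40,000 cells/well according to doubling time. After 24 h preincubation, a Tz plate was TCA-fixed. Five concentrations (10-fold or 1/2 log dilutions) were applied for 48 h at 37 °C. SRB staining read at 515 nm. IC50 taken from [(Ti-Tz)/(C-Tz)]×100 = 50.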

MOLT-4 = assay: Cytotoxicity against human MOLT4 cells assessed as cell growth at 10 uM; conditions: read-out: Activity
How it was run: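 NCI-60 screen: cells grown in RPMI 1640 with 5% FBS and 2 mM L-glutamine, plated at 5000–40,000 cells/well according to doubling time, and preincubated 24 h at 37 °C, 5% CO2. The single 10 µM dose (DMSO stock) was added, then incubated 48 h. Cells were TCA-fixed and stained with 0.4% SRB, read at 515 nm, and growth % calculated against time-zero and control plates.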

PC-3 [6] = assay: Cytotoxicity against human PC3 cells assessed as cell growth at 100 nM after 48 hrs by sulforhodamine B assay; conditions: PC-3, 48 h, read-out: Activity
IGROV-1 = assay: Cytotoxicity against human IGROV1 cells assessed as cell growth at 10 uM; conditions: read-out: Activity; how it was run: as §1
NCI-H23 = assay: Cytotoxicity against human NCI-H23 cells assessed as cell growth at 10 uM after 48 hrs by sulforhodamine B assay; conditions: NCI-H23, 48 h, read-out: Activity
MDA-MB-435 = assay: Cytotoxicity against human MDA-MB-435 cells assessed as cell growth at 100 nM after 48 hrs by sulforhodamine B assay; conditions: MDA-MB-435, 48 h, read-out: Activity
786-0 [7] = assay: Cytotoxicity against human 786-0 cells assessed as cell growth at 1 uM after 48 hrs by sulforhodamine B assay; conditions: 786-0, 48 h, read-out: Activity
How it was run: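 NCI-60 five-dose screen. Cells were grown in RPMI 1640 with 5% FBS and 2 mM L-glutamine, plated at 5000–40,000 cells/well and preincubated for 24 h. Time-zero plates were TCA-fixed. DMSO-solubilized drug was added at five concentrations (10-fold or ½-log serial dilutions) for 48 h at 37 °C, 5% CO2. Cells were TCA-fixed, stained with 0.4% SRB and read at 515 nm. Percent growth used time-zero, control and test absorbances.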

HT-29 = assay: Cytotoxicity against human HT-29 cells assessed as cell growth at 1 uM after 48 hrs by sulforhodamine B assay; conditions: HT-29, 48 h, read-out: Activity
PC-3 [8] = assay: Cytotoxicity against human PC3 cells assessed as cell growth at 0.01 uM after 48 hrs by sulforhodamine B assay; conditions: PC-3, 48 h, read-out: Activity
[9] = Growth inhibition of human Hs 578T cells after 48 hrs by sulforhodamine B assay; conditions: for CC50: read-out: LC50 (the source's name); how it was run: as §3
K562 [10] = assay: Cytotoxicity against human K562 cells assessed as cell growth at 1 uM after 48 hrs by sulforhodamine B assay; conditions: K562, 48 h, read-out: Activity
K562 [11] = assay: Cytotoxicity against human K562 cells assessed as cell growth at 0.01 uM after 48 hrs by sulforhodamine B assay; conditions: K562, 48 h, read-out: Activity
HOP-92 = assay: Cytotoxicity against human HOP92 cells assessed as cell growth at 100 nM after 48 hrs by sulforhodamine B assay; conditions: HOP-92, 48 h, read-out: Activity
NCI-H322M = assay: Cytotoxicity against human NCI-H322M cells assessed as cell growth at 100 nM after 48 hrs by sulforhodamine B assay; conditions: read-out: Activity
OVCAR-5 [12] = assay: Cytotoxicity against human OVCAR5 cells assessed as cell growth at 1 uM after 48 hrs by sulforhodamine B assay; conditions: OVCAR-5, 48 h, read-out: Activity
OVCAR-5 [13] = assay: Cytotoxicity against human OVCAR5 cells assessed as cell growth at 0.001 uM after 48 hrs by sulforhodamine B assay; conditions: OVCAR-5, 48 h, read-out: Activity

Row | Structure (SMILES) | growth at 10 µM (HCT-116) [%] | growth at 10 µM (K562 [1]) [%] | growth at 10 µM (ACHN) [%] | growth at 0.1 µM (COLO 205) [%] | growth at 0.1 µM (HL-60(TB) [2]) [%] | growth at 0.1 µM (U-251) [%] | growth at 0.1 µM [3] [%] | growth at 0.01 µM (HL-60(TB) [4]) [%] | GI50 (786-0 [5]) [nM] | TGI (786-0 [5]) [µM] | CC50 (786-0 [5]) [µM] | growth at 0.001 µM (MDA-MB-231) [%] | GI50 (HOP-62) [nM] | LC50 (50% lethal concentration) (HOP-62) [µM] | TGI (HOP-62) [µM] | growth at 10 µM (MOLT-4) [%] | growth at 0.1 µM (PC-3 [6]) [%] | growth at 10 µM (IGROV-1) [%] | growth at 10 µM (NCI-H23) [%] | growth at 0.1 µM (MDA-MB-435) [%] | further results
1 | Cc1cc(O)cc(-c2nn(CC#N)cc2-c2ccnc(-c3ccc(N(C)C)cc3)c2)c1 | 12.3 | -6 | 31.2 | 94 | 98 | 91 | 96 | 97 | 3410 | 16.6 | > 100 | 99 | 2820 | > 100 | 23.4 | 28.1 | 94 | 44 | -37 | 51 | growth at 1 µM (786-0 [7]): 14%; growth at 1 µM (HT-29): 24%; growth at 0.01 µM (PC-3 [8]): 92%; GI50 [9]: 2130 nM; TGI [9]: 7 µM; CC50 [9]: > 100 µM; growth at 1 µM (K562 [10]): 7%; growth at 0.01 µM (K562 [11]): 101%; growth at 0.1 µM (HOP-92): 73%; growth at 0.1 µM (NCI-H322M): 93%; growth at 1 µM (OVCAR-5 [12]): 64%; growth at 0.001 µM (OVCAR-5 [13]): 96%
2 | COc1cc(C)cc(-c2nn(CC#N)cc2-c2ccnc(-c3ccc(N(C)C)cc3)c2)c1 | -31.6 | 3 | 16 | -15 | -3 | 16 | 57 | 97 | 420 | 5.43 | > 100 | 97 | 390 | > 100 | 18.7 | 16 | 14 | 13.1 | 5 | -25 | growth at 1 µM (786-0 [7]): -8%; growth at 1 µM (HT-29): -29%; growth at 0.01 µM (PC-3 [8]): 96%; GI50 [9]: 264 nM; TGI [9]: 0.695 µM; CC50 [9]: > 100 µM; growth at 1 µM (K562 [10]): 4%; growth at 0.01 µM (K562 [11]): 61%; growth at 0.1 µM (HOP-92): 35%; growth at 0.1 µM (NCI-H322M): 49%; growth at 1 µM (OVCAR-5 [12]): 31%; growth at 0.001 µM (OVCAR-5 [13]): 98%
